Data on four compounds can be found in paper PMC4073659 (Journal of Natural Products, 2014).

SMILES strings stand for the structures.

The subject of test [1] is delta toxin production (strain AH2759). In words: Quorum sensing inhibition observed by delta toxin immunoblot. The class given is cell-based, Staphylococcus aureus (MRSA). The note with it: strain AH2759 in TSB; compounds 0.3–400 μM, AIP-2 2–500 nM; spent media. The procedure, abridged: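 Spent media from the agr P3lux reporter cultures: TSB with 10 μg/mL chloramphenicol, 1:500 inoculum, 1% DMSO final, 37 °C with shaking at 250 rpm. Wells were pooled and 0.22 μm filtered, then run on 15% SDS-PAGE and transferred to PVDF (90 min, 160 mA). Blots were blocked overnight at 4 °C in milk/BSA TBST, then probed 1 h at rt with rabbit anti-delta toxin (1:2000) and HRP anti-rabbit (1:10 000).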
A general note: In western blotting, separated proteins are transferred to a membrane and probed.

Test [2] deals with agr quorum-sensing system (agr P3lux reporter strain AH2759). In words: agr P3lux reporter strain assay for quorum sensing inhibition. Format: cell-based, Staphylococcus aureus (CA-MRSA strain LAC, USA300). Conditions: Staphylococcus aureus, read-out: agr P3lux IC50, reporter strain AH2759; cell-density-normalized luminescence; ± standard error from four-parameter logistic fit.

`CC(=O)C(O)c1cc(O)c2c(c1)C(=O)c1cc(O)cc(O)c1C2=O` (centres unmarked) [compound 4]: in test [1], the “suppression of delta toxin production (immunoblot)” value is on record as “dose-dependent suppression”. By IC50 is commonly meant the concentration needed to halve the response being measured. `C[C@H](O)Cc1cc(O)c2c(c1)C(=O)c1cc(O)cc(O)c1C2=O` [compound 6, (+)-2′S-isorhodoptilometrin]: the IC50 in test [2] was < 10 µM.

`O=C(O)c1cc(O)c2c(c1)C(=O)c1cc(O)c(O)c(O)c1C2=O` [compound 1]: the “suppression of delta toxin production (immunoblot)” value in test [1] is “dose-dependent suppression”. As for `O=C1c2cc(O)cc(O)c2C(=O)c2c(O)cc(CO)cc21` [compound 3, ω-hydroxyemodin], the IC50 in test [2] is < 10 µM. Also, the “suppression of delta toxin production (immunoblot)” value in test [1] is reported as “dose-dependent suppression”.
